From PubChem BioAssay
Hits are enriched below; roughly 2.5% of the tested compounds scored in any of these assays.
TCR CD3 inh – blocks the human TCR-CD3 interaction | inhibition, % at 9.4 µM | 360,000 compounds, 0.37% hits | AID 651800 | TAMRA-labeled TCR probe fluorescence, biochemical;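 note: recombinant mutant TCR 2C K166C tagged with TAMRA read by polarization; 0% = receptor in buffer alone and 100% = receptor with positive control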
mABHD4 FP – ABHD4 (mouse) inhibition, primary FP screen; Q8VD66; purified mABHD4, FP-Rh probe fluorescence polarization; inhibition, % at 8.92 µM; 370,000 compounds, 0.54% hits;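 active = inhibition exceeding the mean over every tested compound plus 3 SD, cut at about 30% in these data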;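 note: 0% = plate median of compound wells and 100% = S159A mutant with DMSO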
Target sequence (Q8VD66 whole entry, looked up): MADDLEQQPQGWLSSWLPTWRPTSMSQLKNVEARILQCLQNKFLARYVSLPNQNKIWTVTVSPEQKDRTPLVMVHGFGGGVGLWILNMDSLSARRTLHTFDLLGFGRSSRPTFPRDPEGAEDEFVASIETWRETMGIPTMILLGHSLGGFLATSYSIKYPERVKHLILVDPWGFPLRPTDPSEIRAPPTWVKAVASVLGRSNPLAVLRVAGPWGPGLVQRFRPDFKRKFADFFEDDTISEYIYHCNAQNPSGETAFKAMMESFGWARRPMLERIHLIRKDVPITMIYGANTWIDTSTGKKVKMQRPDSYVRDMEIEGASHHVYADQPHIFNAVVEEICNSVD
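Test system: mouse ABHD4 enzyme, wild type. Reagent: FP-Rh fluorescent activity-based probe, added after compound pre-incubation. Timing: pre-incubation 45 min, probe exposure 60 min, at 25 °C. Technique: FP readout, ex 525 nm / em 598 nm. Benchmarks: high control S159A mutant with DMSO, low control median of compound wells.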
rCAG RNA binder – r(CAG) repeat RNA binding. 370,000 compounds, 1.3% hits. TO-PRO-1 dye displacement fluorescence. inhibition, % at 3 µM;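 active = inhibition above the plate cutoff, the mean of all test compounds on that plate plus 3 SD, cut at about 35% in these data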;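 note: 0% = DMSO alone and 100% = 100 µM mitoxantrone as full dye displacement; higher means more dye released from RNA so lower well fluorescence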
HTRA1 inhibitor – HTRA1 (human) protease inhibition. recombinant HTRA1, FP-rhodamine activity-based probe, fluorescence polarization. inhibition, % at 5.96 µM. 340,000 compounds, 0.5% hits. AID 504803; in the data active = inhibition above about 36%;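 note: 0% = enzyme with DMSO and 100% = wells lacking enzyme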
SIAE primary – blocks human sialic acid acetylesterase | SIAE FP-Rh probe binding, fluorescence polarization | inhibition, % at 9.66 µM | 370,000 compounds, 0.69% hits | Q9HAT2;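 active = inhibition above a cutoff: mean of compounds within the control limits plus 3 SD of those, cut at about 17% in these data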;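 note: 0% = plate median of compound wells and 100% = probe without SIAE protein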
BSA probe FL – BSA probe counter-screen for TCR-CD3 inhibitors; inhibition, % at 9.4 µM; 1,200 compounds, 10% hits; TAMRA-labeled BSA probe fluorescence counterscreen; shares compounds with TCR CD3 inh; in the data active = inhibition above about 23%;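 note: 0% = buffer low control and 100% = reference high control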
TCR-CD3 conf – confirmation of human TCR-CD3 interaction inhibitors. 1,200 compounds, 48% hits. shares compounds with TCR CD3 inh. inhibition, % at 9.4 µM. TAMRA-labeled TCR probe fluorescence binding assay
An asterisk follows results filed as active; x = no result given. Cut-off read from the data, not from the text of the source, unless noted: active = inhibition above about 19%; inactive = the rest.

SMILES	TCR CD3 inh	mABHD4 FP	rCAG RNA binder	HTRA1 inhibitor	SIAE primary	BSA probe FL	TCR-CD3 conf
N#CCC(=O)Nc1ccc(C(=O)NCCC(c2ccccc2)c2ccccc2)cc1	21*	3	20	-54	-33	3	4
COc1ccc(C(=O)Nc2ccccc2C(=O)O)cc1Cl	-5	-2	7	-5	-16	x	x
O=C(COC(=O)c1cc(-c2cccs2)nn1-c1ccccc1)Nc1ccc(Cl)c([N+](=O)[O-])c1	45*	-19	21	-39	-62	-12	-5
O=c1cc(-c2ccccc2)oc2cc(OCc3ccccc3)cc(O)c12	4	-4	3	-5	2	x	x
O=C(O)/C=C/c1cn(-c2ccccc2)nc1-c1cccc([N+](=O)[O-])c1	4	2	12	-3	-8	x	x
NC(=O)c1ccc(NC(=O)c2ccc3c(c2)OCO3)cc1	8	-13	1	-4	2	x	x
COc1cc(NS(=O)(=O)c2ccc(NS(=O)(=O)c3ccccc3)cc2)nc(OC)n1	3	5	0	-2	4	x	x
CC(=O)c1ccc(N2CCN(C(=O)Nc3ccc(F)cc3F)CC2)cc1	9	2	-4	1	-3	x	x
COc1ccc(-c2cc(CNc3nc4cc(-c5ccccc5C)sc4c(=O)n3C)on2)cc1	30*	-20	10	x	-51	8	12
COc1ccccc1NS(=O)(=O)c1cccc(C(=O)N/N=C/c2cn(-c3ccccc3)nc2-c2ccccc2)c1	45*	-91	15	-27	-97	22	44*
CCOC(=O)c1sc(NC(=O)CSc2nccc(C)n2)c(C#N)c1C	-2	5	1	-2	-3	x	x
COc1ccccc1NC(=O)CCCCCN1C(=O)c2cccc([N+](=O)[O-])c2C1=O	3	1	-2	-1	-2	x	x
O=C(NNC(=O)c1ccccc1O)c1cc2ccccc2o1	33*	16	8	6	0	-9	22*
COC(=O)c1c(-c2ccc(SC)cc2)sc2ccccc12	6	-4	2	-25	-4	x	x
CCOC(=O)C1CCN(CC(O)COCc2cccs2)CC1 (stereo unspecified)	23*	2	-5	0	-1	-1	-3
COc1ccc(Br)cc1CN(C)CC(=O)Nc1cccc(S(N)(=O)=O)c1	0	4	0	-9	-4	x	x
CC(=O)c1ccc(NC(=O)c2cc(Cl)nc3ccccc23)cc1	62*	-12	4	-20	-3	-2	-1
CC(C)N1CCCCC(NC(=O)c2c(F)cccc2F)C1=O (stereo unspecified)	x	-4	0	x	1	x	x
CC(C)CC1NC(=O)c2ccc(Cl)cc2-n2c1nc1ccc(F)cc1c2=O (stereo unspecified)	11	-7	-2	x	-4	x	x
C/C(Cn1cnc([N+](=O)[O-])n1)=N\NC(=O)c1ccc(O)cc1O	19*	1	3	4	3	-3	3
COC(=O)C1=C(C)N(Cc2ccc(C)cc2)C(=O)/C1=C\c1cc(OC)c(OC)c(OC)c1	6	-3	4	-10	4	x	x
CS/C(N)=N/N=C/c1c(O)ccc2ccccc12	0	6	1	17	2	x	x
C(#Cc1ccccc1)C[N+]1(CC#Cc2ccccc2)CCCC1	6	-6	4	3	-2	x	x
Cc1c(NC(=S)N/N=C/c2ccc([N+](=O)[O-])cc2O)c(=O)n(-c2ccccc2)n1C	24*	7	12	11	8	8	11
CCn1c(SCC(=O)Nc2cccc(NC(C)=O)c2)nnc1-c1ccco1	2	1	2	-6	-5	x	x
O=C(Nc1ccc(Cl)c(Cl)c1)Oc1ccc(NC(=O)c2ccco2)cc1	40*	-57	11	-30	-132	4	15
NC1=NC[C@H](Cc2ccc(O)cc2)N1CCc1cccc(F)c1	33*	5	7	-5	7	2	5
Cc1cc(/C=C2\SC(=O)NC2=O)c(C)n1-c1ccc(N(C)C)cc1	27*	7	21	-1	10	2	4
CC(=O)N1CCN(c2ccc(NC(=O)c3cccc(C)c3)cc2)CC1	2	-3	3	5	1	x	x
